# Only some compounds are listed: those with a hit (about 1.4% of all), similar ones and a draw of the others.
# Mot1-301 SUMO: blocks SUMOylation pathway, rescuing yeast Mot1-301 growth. growth rescue, % at 18.8 µM. S. cerevisiae Mot1-301 growth rescue, ATP luminescence, 38.5C; percent above DMSO median, 100 means doubled. hit rate 1% among 320,000. AID 2716;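 active = every valid replicate shows activation above 250% relative to neutral control wells; inactive = the rest, any valid replicate at or below 250%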;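 note: OY570 slx delta 5 strain wells were the positive control but not used for scaling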
# JMJD2C inh: blocks human GASC-1 demethylase activity | Q9H3R0 | AID 2099 | inhibition, % at 2.35 µM | GST-JMJD2C(1-420) H3K9me3 demethylation, DELFIA europium | hit rate 0.069% among 330,000;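 active = more than half of a compound's replicate wells show inhibition beyond 50%, single wells judged on their own value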;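 note: signal counts dimethyl H3K9 product captured on neutravidin plate; 0% = median of DMSO wells and 100% = 0.3 times that DMSO median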
# Target sequence (Q9H3R0 1-420 limits assumed): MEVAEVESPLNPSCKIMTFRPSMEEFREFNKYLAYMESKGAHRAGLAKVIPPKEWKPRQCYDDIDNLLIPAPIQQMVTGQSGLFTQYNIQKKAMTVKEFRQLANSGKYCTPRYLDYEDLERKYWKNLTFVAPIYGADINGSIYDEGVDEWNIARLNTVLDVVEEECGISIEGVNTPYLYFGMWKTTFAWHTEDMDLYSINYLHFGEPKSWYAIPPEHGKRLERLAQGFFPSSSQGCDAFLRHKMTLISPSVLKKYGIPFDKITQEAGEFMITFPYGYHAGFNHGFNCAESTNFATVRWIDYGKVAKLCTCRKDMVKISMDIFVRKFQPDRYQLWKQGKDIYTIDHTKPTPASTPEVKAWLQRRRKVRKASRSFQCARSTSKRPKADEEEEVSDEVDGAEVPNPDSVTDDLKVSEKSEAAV
# T cell modulator: modulates CD8 T cell binding to vesicles | 2C CD8+ T cell-vesicle binding, flow cytometry; hits give low values | response (vesicle binding), % at 7 µM | hit rate 0.068% among 330,000;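 active = response, share of CD8 T cells binding vesicles, and their 90th percentile fluorescence all below set limits, cut at about 80% in these data, passing the limit was not always enough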;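 note: values below 100% mean blocked vesicle binding to the CD8+ T cells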
#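 material = purified 2C TCR transgenic mouse naive CD8+ T cells | controls = Unloaded micro-vesicles (low), QL9 vesicles with 0.7% DMSO (high) | detection = cytometric PE anti-B7-1 and Alexa647 anti-CD8 signals after 1% paraformaldehyde fixation | incubation = binding step 1.5 h, 37 °C, antibody labelling 20 min, ice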
# HIF activator: HIF pathway transcriptional activation. U2OS HRE-luciferase reporter, luminescence; normalized: DMSO 0%, desferrioxamine 100%. activation, % at 7.5 µM (by protocol). hit rate 0.32% among 300,000. AID 1910;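 active = mean activation of at least 10% of the iron chelator positive control signal, with at least half of replicates also reaching 10%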
# An asterisk follows results filed as active; i = inactive; . = no result given.
SMILES,Mot1-301 SUMO,JMJD2C inh,T cell modulator,HIF activator
O=C(Nc1cccc2cccnc12)c1ccccc1Cl,332.5*,1.7,349.0,0.5
N/C(=N\OC(=O)c1cccs1)C1(c2ccc(Cl)cc2Cl)CC1,42.6,9.0,186.7,-0.7
O=C(/C=C/c1c(F)cccc1Cl)Nc1ccncc1,23.7,2.5,448.8,2.7
COc1ccccc1C/C(N)=N/O,13.4,0.0,147.1,204.1*
COc1ccc(/C=C(/C(=O)c2ccc(Cl)cc2Cl)n2cncn2)cc1,.,9.7,566.9,0.1
CCOCCCN(C(=O)c1snc(C(N)=O)c1N)C(C(=O)NC1CCCC1)c1ccc(OC)cc1 (centres undefined),167.6,7.4,186.4,1.4
CCN(C1CCS(=O)(=O)C1)S(=O)(=O)c1ccc2ccccc2c1 (centres undefined),325.2*,-4.7,198.5,-0.1
COCCNC(=O)C(c1ccc(C)cc1)N(C(=O)CCC(=O)Nc1ccccn1)C1CCCCC1 (centres undefined),-6.4,-1.8,429.5,0.2
O=C(Nc1cc2nn(-c3ccccc3)nc2cc1Cl)c1ccco1,-2.9,0.8,215.4,2.8
Oc1c(C(Nc2cccc(C(F)(F)F)c2)c2ccncc2)ccc2cccnc12 (centres undefined),-14.9,0.4,221.1,23.6*
NC(=O)c1cc([N+](=O)[O-])ccc1Nc1ccccc1,80.6,4.0,749.2,.
CCCc1c(C(=O)NNc2cccc(Cl)c2)cnn1-c1ccccc1,478.2*,-0.2,474.3,-0.4
COc1cc(OC)cc(C(=O)NNC(=O)C2CCCC2)c1,330.7*,-26.2,172.4,-20.4
CCOc1ccc(NC(=O)CCC(=O)NNC(=O)COc2ccccc2C)cc1,-6.0,-8.8,124.5,0.1
CN(CC(=O)Nc1ccc(Cl)c(Cl)c1)C(=O)CC1OC(=O)c2ccccc21 (centres undefined),-3.8,-6.3,140.7,-0.4
COc1ccccc1N=Nc1ccc(O)c2ncccc12,-13.2,1.4,124.1,11.1*
CN(C)S(=O)(=O)c1ccc(NC(=O)c2ccc([N+](=O)[O-])cc2)cc1,.,42.7,0.0*,-0.3
COc1cccc(Cn2cnc3c(NS(=O)(=O)c4ccc(Cl)cc4Cl)c(C)c(C)cc32)c1,-5.9,12.4,407.9,-0.4
COc1ccc(/C=N/NC2=NS(=O)(=O)c3ccccc32)cc1OC,-16.4,2.9,207.2,0.2
O=C(NNc1cccc(Cl)c1)c1cccnc1Cl,343.9*,9.7,538.1,0.0
CNCCCOc1ccc(C(C)(C)c2ccccc2)cc1,.,-20.3,.,-0.1
CSc1nc(N(C)NC(=O)c2ccccc2)c2ccccc2n1,162.1,13.5,367.7,-0.5
Cc1ccc(-c2cc(C(F)(F)F)c(C#N)c(SCC(=O)O)n2)cc1,-8.6,-6.4,153.7,-0.5
CC(C)N1CCN(C(=O)c2ccc(OC3CCN(CCc4ccccc4)CC3)cc2)CC1,-17.3,.,276.0,0.3
Cn1nnnc1SC1CC(=O)N(c2ccccc2)C1=O (centres undefined),7.0,-1.1,146.6,-0.8
SMILES,Mot1-301 SUMO,JMJD2C inh,T cell modulator,HIF activator
CCCCc1ccc(NC(=O)CSc2nc(=O)n(CCN3CCOCC3)c3c2CCC3)cc1,201.4,-9.1,124.4,0.3
COc1cccc(/C=N/NC(=O)c2ccoc2C)c1O,96.2,5.7,405.2,24.8*
COC(=O)Nc1nnc(Cc2ccc(OC)cc2)s1,42.8,8.2,290.0,39.8*
Cc1sc2ncnc(NCC(C)(C)N3CCOCC3)c2c1C,-4.9,0.6,56.2*,0.2
O=C(NCc1ccccc1)c1ccc2c(c1)C(=O)N(Cc1cccnc1)C2=O,-9.0,-0.1,202.4,0.0
Cc1sc2cc3c(c(C(=O)c4ccccc4)[n+]2c1C)-c1cccc2cccc-3c12,-19.8,7.1,239.5,11.0*
CCCCC(=O)NC(c1ccc(Cl)cc1)c1ccc2cccnc2c1O (centres undefined),-17.6,-2.1,792.4,86.3*
Cc1cc(NC(=O)COc2cccc3cccnc23)no1,.,13.7,.,1.6
O=S(=O)(Nc1nc2ccccc2nc1N1CCN(c2ccccc2)CC1)c1ccc(F)cc1,526.0*,7.7,148.0,0.1
NC(=O)c1cccnc1Oc1ccccc1,350.1*,13.8,289.2,-0.5
Cc1cc(C)cc(NC(=O)c2cccc(NC(=O)c3ccco3)c2)c1,18.4,-1.0,637.8,53.4*
COc1ccc(-n2c(=O)c(CCC(=O)N3CCC(C)CC3)nc3ccccc32)cc1,5.0,.,301.8,.
CCOc1ccc(OCCSc2ccc(S(=O)(=O)N3CCN(C)CC3)cn2)cc1,294.7*,-0.1,328.3,.
CNC(=S)N(CCc1c(C)[nH]c2ccc(F)cc12)Cc1cccnc1,354.3*,-8.3,97.8,-0.2
O=C(NCc1cccs1)c1cccnc1C(=O)O,-12.2,58.6*,367.6,-0.1
O=C(CCc1nc2ccccc2c(=O)[nH]1)N1CCN(S(=O)(=O)c2ccc(F)cc2)CC1,2.8,-12.2,324.1,.
Cc1ccc(Cl)c(NC(=O)CN2CCNC(=O)C2)c1Cl,-9.3,29.2,267.2,-0.5
O=C(CCl)c1ccc2c(c1)CCN2C(=O)C1CC1,29.1,107.7,205.0,34.5*
CCCCC[C@@H]1C=C(C(=O)O)[C@H](c2ccc(CC)cc2)N1S(=O)(=O)c1ccc(C)cc1,354.1*,22.5,0.0,.
CCn1nc(NS(=O)(=O)c2ccc(NC(C)=O)cc2)c2cc3cccc(C)c3nc21,-5.1,14.9,601.2,51.2*
Nc1ccccc1N=Cc1ccc(-c2cccc(Cl)c2)o1,444.3*,-0.1,207.1,1.8
CCCOc1ccccc1/C=C(\C#N)C(=O)Nc1cccnc1,-10.8,4.6,490.2,2.6
O=C(O)c1cnn(-c2ccccc2)c1-c1ccncc1,321.8*,-2.8,185.9,0.6
O=C(CSc1nnc(C2CC2)n1-c1ccccc1)N1CCCC1,10.0,5.6,329.3,.
CCSc1nnc(-c2ccc(S(=O)(=O)N3CCOCC3)cc2)n1CC1CCCO1 (centres undefined),137.4,-44.4,212.4,-1.0
SMILES,Mot1-301 SUMO,JMJD2C inh,T cell modulator,HIF activator
Cc1[nH]nc2c1C(c1cnn(C)c1)C(C#N)=C(N)O2 (centres undefined),.,4.1,59.3*,-0.1
NC(=O)C1CCN(CC(=O)Nc2cc(Cl)ccc2Oc2ccccc2)CC1,321.2*,-5.2,321.1,-1.1
Cc1ccc(N=Nc2ccc(O)c3ncccc23)cc1C,-18.1,-13.6,115.9,7.3
CSc1ccccc1C(=O)NCCOc1cccc(C)c1,9.1,3.5,222.8,0.7
Cc1cccc(C)c1OCc1cc(C(=O)NCC2CC2)no1,-11.5,2.2,373.2,0.5
CCCCCC(=O)Nc1ccc(C2C(=O)c3ccccc3C2=O)cc1,192.0,1.9,73.6,0.6
